Assay outcomes: PubChem BioAssay, several laboratories
ZTA DNA inh = counter-screen for EBNA-1 inhibitors: inhibitors of Epstein-Barr virus ZTA. P03206. ZTA-DNA binding, fluorescence polarization. inhibition, % at 11 µM. hit rate 0.15% among 320,000. AID 2234; in the data active means inhibition above about 33%
Target sequence (P03206 whole entry, looked up): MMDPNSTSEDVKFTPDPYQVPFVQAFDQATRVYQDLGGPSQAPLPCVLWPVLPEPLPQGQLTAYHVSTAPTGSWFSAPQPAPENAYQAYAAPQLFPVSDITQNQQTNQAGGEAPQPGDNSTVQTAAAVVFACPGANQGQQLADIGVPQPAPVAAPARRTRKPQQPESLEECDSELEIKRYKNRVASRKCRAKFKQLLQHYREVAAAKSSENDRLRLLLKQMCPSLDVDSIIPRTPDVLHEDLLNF
eIF4H inh = inhibitors of RNA binding by human eIF4H; Q15056; inhibition, % at 35 µM; AID 2012; eIF4H fluorescence polarization binding assay; hit rate 0.94% among 290,000;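 further: calls also rest on retests at 20 µM and on dose response follow-up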
NS3 helicase inh = HCV NS3 helicase inhibition; NS3 helicase DNA unwinding, Cy5 molecular beacon fluorescence; hit rate 0.56% among 290,000; inhibition, % at 10.9 µM;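 active means inhibition above the mean of all tested compounds plus 3 SD, set per campaign, cut at about 35% in these data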
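System: HCV NS3 helicase fragment; control set: DMSO and thioflavine S; technique: Cy5 fluorescence at 0 and 60 min, beacon hairpin quenching; reagent: beacon DNA duplex substrate plus ATP; replicates: singlicate; schedule: 1 h reaction at 25 °C, ATP-initiated; medium: MOPS buffer pH 6.5 with MgCl2, DTT, Tween20, BSA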
PABP FP inh = PABP-poly(A) binding inhibition | inhibition, % at 35 µM | AID 2014 | PABP-poly(A) RNA binding, fluorescence polarization | P11940 | hit rate 1% among 290,000;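 further: calls also rest on retests at 20 µM and on dose response follow-up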
EBNA-1 inhibitor = blocks EBNA-1 binding to DNA | inhibition, % at 14.8 µM | hit rate 0.34% among 300,000 | EBNA-1 DNA binding, fluorescence polarization | AID 1950; in the data active means inhibition above about 28%
PABP1 MLLE inh = inhibitors of microRNA-mediated deadenylation, human PABP1 MLLE binding | GST-MLLE / FITC-PAM2 fluorescence polarization | hit rate 0.36% among 360,000 | AID 588489 | P11940 | inhibition, % at 20 µM; in the data active means inhibition above about 35%, passing the limit was not always enough
NS3 helicase cf = confirmation of Hepatitis C virus NS3 helicase inhibitors; NS3 helicase DNA unwinding, Cy5 molecular beacon fluorescence; inhibition, % at 10.9 µM; shares compounds with NS3 helicase inh; hit rate 31% among 1,600;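 active means inhibition above the mean of all tested compounds plus 3 SD, cutoff set per campaign, cut at about 36% in these data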
FID counter trip = counter-screen for HCV NS3 helicase inhibitors: DNA intercalator displacement | shares compounds with NS3 helicase inh | DNA fluorescent intercalator displacement, fluorescence | inhibition, % at 7.9 µM | hit rate 4% among 1,600; in the data active means inhibition above about 37%;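 further: higher means more displacement of ethidium bromide from the DNA hairpin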
DNA FID DR = counter-screen for HCV NS3 helicase inhibitors: DNA intercalator displacement dose response; IC50, µM; AID 2172; shares compounds with NS3 helicase inh; fluorescent intercalator displacement from DNA, fluorescence; 120 tested, under 10 active
Hits are given with their value; n = inactive; u = inconclusive; x = no result shown. This is a sample that favours compounds with a hit; in the whole collection about 2.1% have one here. Unless noted, how the calls were made is not given here.

SMILES | ZTA DNA inh | eIF4H inh | NS3 helicase inh | PABP FP inh | EBNA-1 inhibitor | PABP1 MLLE inh | NS3 helicase cf | FID counter trip | others
C=CCSc1nc2c(c(=O)[nH]c(=O)n2C)n1C(C)C | n | n | n | n | n | 41 | x | x
Cc1cc(O)c(C=O)c2c1C(=O)Oc1c(CO)c(O)c3c(c1O2)C(O)OC3=O (configuration not stated) | 97 | 108 | 47 | 85 | n | n | 62 | 86
O=[N+]([O-])c1cc(Cc2ccccc2)cc(C=Nc2ccc(N3CCOCC3)cc2)c1O | 77 | n | 50 | n | 40 | n | 55 | n | DNA FID DR=n
CN(C(=O)CSc1nnc(N)s1)C1CCCCC1 | n | n | 37 | n | n | n | n | n
CC(C)CCOc1ncnc2c1sc1nc3c(cc12)CSC(C)(C)C3 | x | n | n | n | x | n | x | x
O=C(Oc1ccc(NC(=O)c2cc3c(cc2Br)OCO3)cc1)c1ccccc1 | n | n | n | n | n | n | n | n
O=C1CCCC2=C1C(c1ccccn1)Nc1ccc(C(=O)c3ccccc3)cc1N2 (configuration not stated) | n | n | n | n | n | n | x | x
CCCn1c(C(O)c2cccc(OC)c2)nc2ccccc21 (configuration not stated) | x | n | 42 | n | x | n | n | n
N#Cc1cccc(NC(=O)CNc2cc(S(=O)(=O)N3CCOCC3)ccc2N2CCCC2)c1 | x | x | x | x | x | n | x | x
Cn1c(=O)c2c(ncn2Cc2ccccc2)n(C)c1=O | n | n | n | n | n | n | x | x
O=C(NCc1cccnc1)c1cc(C2CCCN(C(=O)c3ccc4c(c3)CCO4)C2)on1 (configuration not stated) | x | x | x | x | x | n | x | x
O=c1c2c(-c3ccco3)csc2nc(SCc2cn3cccnc3n2)n1-c1ccccc1 | n | 88.9 | 61.6 | 65.9 | n | n | 93.9 | n | DNA FID DR=n
C#CCOc1ccc(/C=C2/C(=O)NN(c3ccc(F)cc3)C2=O)cc1OC | n | n | 39 | n | n | n | n | n
O=C(CC1Nc2cccc3cccc(c23)NC1=O)Nc1ccccc1 (configuration not stated) | n | u | 67 | n | n | n | n | n
Cn1c(COc2ccc([N+](=O)[O-])cc2)nnc1SCC(=O)NCC1CCCO1 (configuration not stated) | n | n | n | n | n | n | x | x
COc1ccc([N+](=O)[O-])cc1NC(=O)C(C)OC(=O)/C=C/c1ccco1 (configuration not stated) | n | n | n | n | n | n | x | x
CCc1ccc(OCC(=O)Nc2nnc(C3CCCC3)s2)cc1 | n | n | n | n | n | n | x | x
CC(=O)c1c(COC(=O)c2cccnc2)nc2ccccc2[n+]1[O-] | n | n | n | 64 | n | n | x | x
COc1cc(/C=C2/C(=O)NN(c3cccc(C)c3)C2=O)ccc1OC(=O)c1ccco1 | n | n | 40 | n | n | n | n | n
O=c1[nH][nH]c2c(N=Cc3ccccc3O)ccc(F)c12 | x | u | 52.7 | u | x | 48.7 | n | n
Cn1c(SCc2n[nH]c(=S)n2-c2ccccc2)nnc1-c1ccccc1 | n | n | 47 | n | n | n | n | n
O=C1NN(c2ccc(Br)cc2)C(=O)/C1=C\c1ccc(O)cc1O | n | n | 39 | n | n | n | 58 | n
CCOC(=O)Cc1csc(NC(=O)Cn2cnc3c2c(=O)n(C)c(=O)n3C)n1 | n | n | n | n | n | n | x | x
CCOC(=O)c1sc2nc3c(SCCC(=O)O)cc(C(=O)c4cc(OC)ccc4O)cn3c(=O)c2c1C | x | n | 40 | n | x | n | 83 | n | DNA FID DR=n
O=C(COC(=O)CCSc1ccccc1)NCc1ccccc1Cl | n | n | n | n | n | n | x | x
SMILES | ZTA DNA inh | eIF4H inh | NS3 helicase inh | PABP FP inh | EBNA-1 inhibitor | PABP1 MLLE inh | NS3 helicase cf | FID counter trip | others
Brc1ccccc1-n1nnc(-c2cnc3ccccc3c2)n1 | n | x | x | x | n | n | x | x
CCOC(=O)c1sc2ncn(/N=C/N(C)C)c(=O)c2c1C | n | n | 41 | n | n | n | n | n
COc1ccc(C2C(C(C)=O)=C(C)N=c3s/c(=C\c4ccco4)c(=O)n32)c(OC)c1 (configuration not stated) | n | n | 53.5 | n | n | n | n | n
Cc1nc(C)n(C(Oc2ccc(Cl)cc2Cl)C(=O)C(C)(C)C)n1 (configuration not stated) | n | x | x | x | n | n | x | x
CCCn1nc2cc(C(=O)NCc3ccc(C)cc3)ccc2c1OCC | n | n | n | n | n | n | x | x
Cc1ccc(S(=O)(=O)Nc2cc(C(=O)O)ccc2N2CCCCC2)cc1 | n | n | 75 | n | n | n | n | n
CCCCCCCc1nn2c(=O)cc(O)nc2s1 | n | n | 36 | n | n | n | n | n
COc1ccc(C2/C(=C(\O)c3ccc4c(c3)OCCO4)C(=O)C(=O)N2c2nc(C)c(C(C)=O)s2)cc1 (configuration not stated) | n | n | 38 | n | n | n | 64 | n | DNA FID DR=n
COc1cccc(C2C(C#N)=C(N)Oc3cc(C)n(Cc4ccco4)c(=O)c32)c1 (configuration not stated) | n | 51 | n | 83 | n | n | x | x
Cc1c(NS(=O)(=O)c2ccc(N=NN(C)C)cc2)c(=O)n(-c2ccccc2)n1C | n | n | n | n | n | n | x | x
CC1CCCN(S(=O)(=O)c2ccc(C(=O)Nc3nnc(C4=COCCO4)o3)cc2)C1 (configuration not stated) | n | n | 65 | n | n | n | n | n
CC(=O)OCCc1c2ccccc2c(CCCN(C)C)c2ccccc12 | n | x | x | x | n | n | x | x
COc1ccc(/C(C)=N/NC(=S)NCCc2ccccc2)c(O)c1 | n | n | 42 | n | n | n | n | n
CC(=O)OCCc1[nH]c2ccccc2c1C | n | n | 52 | n | n | n | n | n
CC12CCC(=O)N1C(C(=O)Nc1nc3c(F)cc(F)cc3s1)CS2 (configuration not stated) | n | n | n | n | n | n | x | x
C=CCn1c(SCC(=O)NCC2CCCO2)nc2scc(-c3ccco3)c2c1=O (configuration not stated) | n | n | n | n | n | n | x | x
c1ccc(NCc2ccccn2)cc1 | n | n | n | n | n | n | x | x
